Assay results as given in ChEMBL document CHEMBL3745678, “Novel β-Carboline/Hydroxamic Acid Hybrids Targeting Both Histone Deacetylase and DNA Display High Anticancer Activity via Regulation of the p53 Signaling Pathway” (J Med Chem, 2015).
Active and inactive are the calls of the source. No cut-off for these calls is given here.

What was measured:
[1] = Acute toxicity in ICR mouse assessed as survival rate at 375 mg/kg, ip measured on day 14; assay type: organism-based; details: in vivo
Outline: (§1)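 Female ICR mice, single intraperitoneal injection at 585.9, 468.8, […], 300 or 240 mg/kg, or vehicle control, n = 10 per group. Deaths counted at 1 h, 4 h, daily on days 1-4 and over days 5-14. Eating, drinking, body weight and activity observed for 14 days, with survival (%) taken on day 14. LD50 calculated from mortality.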

Histone deacetylase 1 [2] = target: T1, Histone deacetylase 1 (Homo sapiens, UniProt Q13547); assay: Inhibition of recombinant human HDAC1 using Boc-Lys (Ac)-AMC as substrate after 60 mins by fluorometric analysis
LoVo = assay: Antiproliferative activity against human LoVo cells assessed as cell viability after 48 hrs by MTT assay; assay type: functional, cell-based
[3] = Acute toxicity in ICR mouse assessed as survival rate at 585.9 mg/kg, ip measured on day 14; assay type: organism-based; details: in vivo; outline: as §1
Mus musculus [4] = assay: Acute toxicity in ICR mouse assessed as abnormality in eating at 240 mg/kg, ip measured for 14 days; assay type: organism-based; details: in vivo, 336 h; outline: as §1
Mus musculus [5] = assay: Toxicity in BALB/c mouse xenografted with human HCT116 cells assessed as body weight change at 90 mg/kg, po measured twice per week over 22 days; assay type: organism-based, HCT-116; details: in vivo, 528 h
HDAC6 (Homo sapiens) = assay: Selectivity index, ratio of IC50 for human recombinant HDAC8 to IC50 for human recombinant HDAC6
Mus musculus [6] = assay: Toxicity in BALB/c mouse xenografted with human HCT116 cells assessed as body weight change at 45 mg/kg, ip measured twice per week over 22 days; assay type: organism-based, HCT-116; details: in vivo, 528 h
Mus musculus [7] = assay: Acute toxicity in ICR mouse assessed as abnormal activity at 240 mg/kg, ip measured for 14 days; assay type: organism-based; details: in vivo, 336 h; outline: as §1
[8] = target: Cellular tumor antigen p53 (Homo sapiens) (UniProt P04637); assay: Activation of p53 in human HCT116 cells assessed as p53 phosphorylation at ser15 residue at 0.1 to 5 uM after 12 hrs by western blot analysis; assay type: cell-based; details: HCT-116
Outline: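 HCT116 cells exposed 12 h to compound or vehicle, then lysed on ice in PBS with 1% NP-40, 0.5% deoxycholate, 0.1% SDS and protease inhibitors. Up to 50 µg protein run on SDS-PAGE and immunoblotted for phospho-p53 (Ser15), p53 and p21. Bands quantified by densitometry against β-actin; mean ± SD of three experiments.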

[9] = Antitumor activity against human HCT116 cells xenografted in BALB/c mouse assessed as tumor growth inhibition at 90 mg/kg, po measured twice per week over 22 days; assay type: functional; details: HCT-116, po, 528 h, read-out: TGI
[10] = Upregulation of Bax expression in human HCT116 cells after 48 hrs by western blot analysis; assay type: functional, cell-based; details: HCT-116
Outline: (§2)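 HCT116 cells treated 48 h with or without compound. Western blots probed for Bax, Bcl-2, cleaved caspase-3 and PARP. Band intensities relative to β-actin by densitometry; means ± SD from three separate experiments.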

Mus musculus [11] = assay: Acute toxicity in ICR mouse assessed as death at 240 to 375 mg/kg, ip measured after 2 days; assay type: organism-based; details: in vivo, 48 h; outline: as §1
HCT-116 [12] = assay: Antitumor activity against human HCT116 cells xenografted in BALB/c mouse assessed as tumor growth inhibition at 45 and 90 mg/kg, ip measured twice per week over 22 days; assay type: functional, organism-based
Mus musculus [13] = assay: Acute toxicity in ICR mouse assessed as body weight change at 240 mg/kg, ip measured for 14 days; assay type: organism-based; details: in vivo, 336 h; outline: as §1
Histone deacetylase 8 = target: T2, Histone deacetylase 8 (Homo sapiens, UniProt Q9BY41); assay: Inhibition of recombinant human HDAC8 using Boc-Lys (Ac)-AMC as substrate after 60 mins by fluorometric analysis
T2 sequence (Q9BY41 whole entry): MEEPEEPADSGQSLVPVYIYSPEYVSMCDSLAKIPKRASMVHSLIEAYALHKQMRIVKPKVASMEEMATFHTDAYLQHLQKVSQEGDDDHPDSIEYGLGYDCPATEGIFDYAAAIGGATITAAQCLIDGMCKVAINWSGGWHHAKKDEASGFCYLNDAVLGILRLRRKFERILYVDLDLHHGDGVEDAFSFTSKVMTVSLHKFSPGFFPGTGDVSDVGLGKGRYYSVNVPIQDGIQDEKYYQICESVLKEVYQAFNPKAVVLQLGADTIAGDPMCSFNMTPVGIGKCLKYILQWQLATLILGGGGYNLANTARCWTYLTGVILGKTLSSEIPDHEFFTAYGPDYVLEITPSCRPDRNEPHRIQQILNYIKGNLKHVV

[14] = Cytotoxicity against rat IEC-18 cells assessed as survival at 5 uM after 48 hrs by MTT assay; assay type: cell-based; details: iec-18, 48 h
Outline: (§3)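 HCT116 and rat IEC-18 cells incubated 48 h over a 0–5 µM range. Viability measured by MTT and expressed as % of control. GI50 taken from the inhibition curves; three independent experiments.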

[15] = Antiproliferative activity against human HCT116 cells assessed as cell viability after 48 hrs by MTT assay; assay type: functional, cell-based, HCT-116; details: Homo sapiens, HCT-116, 48 h
Mus musculus [16] = assay: Acute toxicity in ICR mouse assessed as death at 240 to 585.9 mg/kg, ip measured after 4 hrs; assay type: organism-based; details: in vivo; outline: as §1
HCT-116 [17] = assay: Selectivity index, ratio of GI50 for rat IEC-18 cells to GI50 for human HCT116 cells; assay type: functional; outline: as §3
HCT-116 [18] = assay: Induction of DNA damage in human HCT116 cells assessed as histone H2AX phosphorylation at S139 after 12 hrs by western blot analysis; assay type: functional, cell-based
Outline: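 DNA-damage marker. HCT116 cells treated 12 h with compound or vehicle. Lysates immunoblotted with anti-H2AX S139ph, and β-actin served as the control. Relative levels were obtained by densitometric scanning; means ± SD of three separate experiments.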

Mus musculus [19] = assay: Acute toxicity in ICR mouse assessed as abnormality in drinking at 240 mg/kg, ip measured for 14 days; assay type: organism-based; details: in vivo, 336 h; outline: as §1
[20] = Acute toxicity in ICR mouse assessed as survival rate at 300 mg/kg, ip measured on day 14; assay type: organism-based; details: in vivo; outline: as §1
HCT-116 [21] = assay: Induction of PARP cleavage in human HCT116 cells at 1 to 5 uM after 48 hrs by western blot analysis; assay type: functional, cell-based; outline: as §2
Mus musculus [22] = assay: Acute toxicity in ICR mouse assessed as death at 240 mg/kg, ip measured for 14 days; assay type: organism-based; details: in vivo, 336 h; outline: as §1
[23] = Downregulation of Bcl2 expression in human HCT116 cells after 48 hrs by western blot analysis; assay type: functional, cell-based; details: HCT-116; outline: as §2
Histone deacetylase 1 [24] = target: T1, Histone deacetylase 1; assay: Potency index, ratio of IC50 for SAHA to IC50 for test compound for inhibition of human recombinant HDAC1 using Boc-Lys (Ac)-AMC as substrate after 60 mins by fluorometric analysis
Outline: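 Recombinant human HDAC1 and HDAC8 incubated with compound dilutions plus Boc-Lys(Ac)-AMC at 37 °C for 60 min, then developer for 30 min. Fluorescence read at ex 355/em 460 nm; activity as % of control and IC50 calculated. Ratios formed from these IC50s; three independent experiments.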

T1 sequence (Q13547 whole entry): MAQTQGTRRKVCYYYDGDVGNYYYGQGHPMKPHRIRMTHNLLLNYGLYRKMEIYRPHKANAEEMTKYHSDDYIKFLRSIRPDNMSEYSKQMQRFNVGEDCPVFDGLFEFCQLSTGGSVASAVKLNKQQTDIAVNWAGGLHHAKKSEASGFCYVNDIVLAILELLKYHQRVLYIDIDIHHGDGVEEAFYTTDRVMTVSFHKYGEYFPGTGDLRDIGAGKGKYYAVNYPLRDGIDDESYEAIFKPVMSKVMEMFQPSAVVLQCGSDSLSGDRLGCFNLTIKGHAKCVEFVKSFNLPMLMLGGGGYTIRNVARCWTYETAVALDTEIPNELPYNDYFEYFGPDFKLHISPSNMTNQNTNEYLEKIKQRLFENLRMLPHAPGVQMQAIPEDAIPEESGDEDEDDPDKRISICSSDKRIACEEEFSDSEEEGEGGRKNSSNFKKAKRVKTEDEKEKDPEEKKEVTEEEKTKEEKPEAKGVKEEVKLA
Chain of Cellular tumor antigen p53 (Homo sapiens) (P04637 whole entry, looked up): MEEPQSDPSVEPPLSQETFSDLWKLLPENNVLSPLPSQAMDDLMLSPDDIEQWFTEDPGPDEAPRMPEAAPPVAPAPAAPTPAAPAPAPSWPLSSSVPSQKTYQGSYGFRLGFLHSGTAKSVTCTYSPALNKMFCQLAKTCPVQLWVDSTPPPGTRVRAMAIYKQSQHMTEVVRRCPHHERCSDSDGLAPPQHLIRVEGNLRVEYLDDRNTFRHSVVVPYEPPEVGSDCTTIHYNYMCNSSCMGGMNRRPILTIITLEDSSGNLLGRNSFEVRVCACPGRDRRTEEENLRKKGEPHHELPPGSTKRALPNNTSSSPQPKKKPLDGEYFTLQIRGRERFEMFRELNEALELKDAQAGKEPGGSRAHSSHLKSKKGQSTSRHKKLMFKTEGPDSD

## COc1ccc(-c2nc(NC(=O)NCCCC(=O)NO)cc3c2[nH]c2ccccc23)cc1
[1]
  survival at 14 day: 70%
Histone deacetylase 1 [2]
  IC50: 0.026 µM
LoVo
  IC50: 1.63 µM
[3]
  survival at 14 day: 30%
Mus musculus [4]
  Activity: Non-toxic
Mus musculus [5]
  Activity: Non-toxic
HDAC6 (Homo sapiens)
  Ratio IC50: 5
Mus musculus [6]
  Activity: Non-toxic
Mus musculus [7]
  Activity: Non-toxic
[8]
  Activity: Active
[9]
  inhibition in vivo at 90 mg/kg: 61.6%
[10]
  Activity: Dose-dependent effect
Mus musculus [11]
  Activity: Non-toxic
HCT-116 [12]
  TGI: Active
Mus musculus [13]
  Activity: Non-toxic
Histone deacetylase 8
  IC50: 0.16 µM
[14]
  Activity: Non-toxic
[15]
  GI50: 1.17 µM
  IC50: 0.83 µM
Mus musculus [16]
  Activity: Non-toxic
HCT-116 [17]
  RatioGI50: 5
HCT-116 [18]
  Activity: Dose-dependent effect
Mus musculus [19]
  Activity: Non-toxic
[20]
  survival at 14 day: 90%
HCT-116 [21]
  Activity: Active
Mus musculus [22]
  Activity: Non-toxic
[23]
  Activity: Dose-dependent effect
Histone deacetylase 1 [24]
  Ratio IC50: 7
